Results collected from several papers.
Protocols differ between the studies behind these lines.
Target: Dual specificity protein kinase CLK1 (CLK1, Homo sapiens, UniProt P49759)

C1=C/COCc2cc(ccc2OCCN2CCCC2)Nc2nccc(n2)-c2cccc(c2)COC/1  remaining binding (binding; 0.1 µM): 27%
Cc1ccc(NC(=O)c2ccnc(C(F)(F)F)c2)cc1-c1cc(OCCO)nc(N2CCOCC2)c1  remaining binding (binding; competition with immobilised ligand; 1 µM): 92%
C=CC(=O)N1CCC([C@@H]2CCNc3c(C(N)=O)c(-c4ccc(Oc5ccccc5)cc4)nn32)CC1  inhibition (enzyme activity; inhibitor; 1 µM): 19%
Cc1cc(O)c(-c2ccc([C@@H](C)CN(C)C)cc2)c2c1[nH]c(=O)c1sccc12  inhibition (enzyme activity; inhibitor; 0.1 µM): -7.55%
CCCCC(=O)Nc1ccc(-c2ccc3ncn(CCC)c(=O)c3c2)cn1  remaining binding (binding; competition with immobilised ligand; 0.5 µM): 79%
COc1ccc2oc(-c3ccc4nc(N)oc4c3)c/c(=N\c3ccccc3NC(=O)CCN)c2c1  remaining binding (binding; 1 µM): 94%
CN1CCN(C(=O)c2ccc(NC(=O)Nc3ccc(N(C)c4ccnc(Nc5ccc(CS(C)(=O)=O)cc5)n4)cc3)cc2)CC1  remaining binding (binding; competition with immobilised ligand; 1 µM): 84%
C=CC(=O)N1CCC[C@@H](n2nc(-c3ccc(Oc4ccccc4)cc3)c3c(N)ncnc32)C1  inhibition (enzyme activity; inhibitor; 1 µM): 23%
C#Cc1cc(-c2cc(Nc3nc(N[C@@H](C)c4ccc(F)cn4)ncc3Cl)n[nH]2)ccc1C=O  inhibition (enzyme activity; inhibitor; 0.2 µM): 34.2%
